Results: ChEMBL document CHEMBL1765010, “Reversible competitive α-ketoheterocycle inhibitors of fatty acid amide hydrolase containing additional conformational constraints in the acyl side chain: orally active, long-acting analgesics” (J Med Chem, 2011)
The source made the active and inactive calls.

Assays:
[1] = Half life in human liver microsomes; format: ADME, Microsome
[2] = system: Mus musculus; test: Inhibition of FAAH in C57Bl/6J mouse liver assessed as increase of anandamide level at 30 mg/kg, ip after 1 hr relative to control; format: functional; settings: route intraperitoneal
[3] = system: Mus musculus; test: Inhibition of FAAH in C57Bl/6J mouse liver assessed as increase of 2-arachidonoylglycerol level at 30 mg/kg, ip after 1 hr relative to control; format: functional; settings: route intraperitoneal
[4] = system: Mus musculus; test: Inhibition of FAAH in C57Bl/6J mouse liver assessed as increase of N-palmitoyl ethanolamine level at 30 mg/kg, ip after 1 hr relative to control; format: functional; settings: route intraperitoneal
[5] = target: T1, Fatty-acid amide hydrolase 1 (Homo sapiens) (UniProt O00519); test: Competitive inhibition of full-length human FAAH expressed in COS-7 cells by Lineweaver-Burk analysis; format: cell-based
T1 sequence (whole entry): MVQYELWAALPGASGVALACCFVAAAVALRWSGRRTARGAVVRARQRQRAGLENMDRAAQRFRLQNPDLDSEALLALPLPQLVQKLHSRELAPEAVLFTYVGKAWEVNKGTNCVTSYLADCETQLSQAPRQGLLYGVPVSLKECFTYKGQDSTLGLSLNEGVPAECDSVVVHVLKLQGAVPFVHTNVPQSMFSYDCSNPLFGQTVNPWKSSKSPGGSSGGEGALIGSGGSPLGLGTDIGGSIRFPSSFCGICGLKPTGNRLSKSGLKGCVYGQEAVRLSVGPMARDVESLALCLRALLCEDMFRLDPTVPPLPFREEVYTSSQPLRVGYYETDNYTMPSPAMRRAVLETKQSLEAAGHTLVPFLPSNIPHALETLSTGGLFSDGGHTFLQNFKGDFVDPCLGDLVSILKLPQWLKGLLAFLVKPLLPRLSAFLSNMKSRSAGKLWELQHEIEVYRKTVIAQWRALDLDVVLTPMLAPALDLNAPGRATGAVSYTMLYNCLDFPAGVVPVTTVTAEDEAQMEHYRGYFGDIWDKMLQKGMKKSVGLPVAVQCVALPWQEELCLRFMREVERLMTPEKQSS
Method in brief: (§1)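 Solubilized membrane lysate of COS-7 cells transiently transfected with full-length human FAAH cDNA. Aliquots quenched in 0.1 N HCl at three times; oleamide/oleic acid extracted into EtOAc and separated by TLC. Initial rates (≤10–20% conversion) analysed by Lineweaver–Burk plot.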

[6] = target: T2, Fatty-acid amide hydrolase 1 (Rattus norvegicus, UniProt P97612); test: Inhibition of rat recombinant FAAH expressed in Escherichia coli assessed as [14C]-labeled oleamide to oleic acid conversion
T2 sequence (P97612 whole entry): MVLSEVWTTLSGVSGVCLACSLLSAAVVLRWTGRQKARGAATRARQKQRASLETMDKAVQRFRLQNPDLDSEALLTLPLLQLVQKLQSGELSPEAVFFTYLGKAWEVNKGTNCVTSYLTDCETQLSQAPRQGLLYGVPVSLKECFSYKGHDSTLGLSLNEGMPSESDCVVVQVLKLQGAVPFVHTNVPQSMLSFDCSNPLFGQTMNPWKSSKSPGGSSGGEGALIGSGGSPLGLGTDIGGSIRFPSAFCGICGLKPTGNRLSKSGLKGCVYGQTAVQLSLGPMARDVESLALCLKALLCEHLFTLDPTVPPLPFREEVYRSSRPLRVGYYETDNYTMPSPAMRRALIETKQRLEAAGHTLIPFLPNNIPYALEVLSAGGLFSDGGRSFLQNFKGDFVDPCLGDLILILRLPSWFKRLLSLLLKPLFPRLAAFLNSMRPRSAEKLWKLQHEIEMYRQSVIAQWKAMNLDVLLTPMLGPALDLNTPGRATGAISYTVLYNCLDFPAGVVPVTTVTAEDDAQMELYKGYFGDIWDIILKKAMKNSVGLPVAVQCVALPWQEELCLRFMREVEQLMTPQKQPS

[7] = system: Mus musculus; test: Inhibition of FAAH in C57Bl/6J mouse brain assessed as increase of 2-arachidonoylglycerol level at 50 mg/kg, po after 1 hr relative to control; format: functional
Method in brief: (§2)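 Male C57Bl/6J mice (<6 months, 20–28 g) given compound orally as a PEG300 solution at 10, 25 or 50 mg/kg, with 3 mice per group in the 50 mg/kg p.o. comparison; brains collected 1 h post-dose. Lipids extracted in CHCl3:MeOH:Tris pH 8.0 with deuterated internal standards, then measured by C18 LC-ESI-MS/MS relative to vehicle-treated mice.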

[8] = system: Mus musculus; test: Inhibition of FAAH in C57Bl/6J mouse brain assessed as increase of 2-arachidonoylglycerol level at 30 mg/kg, ip after 1 hr relative to control; format: functional; settings: route intraperitoneal
Method in brief: (§3)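 Male C57Bl/6J mice (<6 months, 20–28 g) dosed i.p. at 30 mg/kg in 18:1:1 saline:ethanol:emulphor emulsion; brains taken 1 h later. One mouse in the initial screen, 3 per group in the follow-up. Brain homogenized in CHCl3:MeOH:Tris pH 8.0 with deuterated lipid standards; organic extract quantified by reverse-phase C18 LC-ESI-MS/MS against vehicle controls.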

[9] = system: Mus musculus; test: Inhibition of FAAH in C57Bl/6J mouse brain assessed as increase of N-palmitoyl ethanolamine level at 50 mg/kg, po after 1 hr relative to control; format: functional; method in brief: as §2
[10] = system: Mus musculus; test: Inhibition of FAAH in C57Bl/6J mouse brain assessed as increase of anandamide level at 30 mg/kg, ip after 1 hr relative to control; format: functional; settings: route intraperitoneal; method in brief: as §3
[11] = target: T1, Fatty-acid amide hydrolase 1 (Homo sapiens); test: Reversible inhibition of full-length human FAAH expressed in COS-7 cells by Lineweaver-Burk analysis; format: cell-based; method in brief: as §1
[12] = system: Mus musculus; test: Inhibition of FAAH in C57Bl/6J mouse brain assessed as increase of anandamide level at 50 mg/kg, po after 1 hr relative to control; format: functional; method in brief: as §2
[13] = system: Mus musculus; test: Inhibition of FAAH in C57Bl/6J mouse brain assessed as increase of arachidonic acid level at 30 mg/kg, ip after 1 hr relative to control; format: functional; settings: route intraperitoneal; method in brief: as §3
[14] = system: Mus musculus; test: Antinociceptive activity in CD1 mouse assessed as thermal-stimulus induced tail flick latency at 1.8 to 5.6 mg/kg, iv after 30 to 60 mins; format: functional, organism-based
Method in brief: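 Tail flick at 52 °C in mice, dosed i.v. Baseline responders within 5 s were kept and retested at several times after dosing. Cut-off 10 s, scored 100%. % antinociception = 100 × (test latency − control latency)/(10 − control latency).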

[15] = system: Mus musculus; test: Inhibition of FAAH in C57Bl/6J mouse brain assessed as increase of N-palmitoyl ethanolamine level at 30 mg/kg, ip after 1 hr relative to control; format: functional; settings: route intraperitoneal; method in brief: as §3
[16] = Half life in rat liver microsomes; format: ADME, Microsome
[17] = system: Mus musculus; test: Antinociceptive activity in CD1 mouse assessed as thermal-stimulus induced tail flick latency at 1 to 3.2 mg/kg, iv after 150 mins; format: functional, organism-based
Method in brief: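 Mice given compound i.v.; tail-flick latency to 52 °C water measured at several times after dosing. Animals not responding within 5 s at baseline were excluded, and a 10 s cut-off was scored as 100%. % antinociception = 100 × (test − control latency)/(10 − control latency).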

SMILES	fold change (FC) [2]	fold change (FC) [3]	fold change (FC) [4]	fold change (FC) [8]	fold change (FC) [10]	fold change (FC) [12]	fold change (FC) [13]	fold change (FC) [15]	further results
O=C(c1ncc(-c2ccccn2)o1)C1CCc2cc(OCc3ccccc3)ccc2C1 (configuration not stated)									half-life [1]: 12 min
O=C(O)c1cccc(-c2cnc(C(=O)[C@H]3CCc4cc(Oc5ccccc5)ccc4C3)o2)n1	5	1.1	2.1	1	1.5	3.5	0.7	2	inhibition [5]: Active; Ki [6]: 25 nM; fold change (FC) [7]: 1.4; fold change (FC) [9]: 3.7; inhibition [11]: Active; Activity [14]: Active
O=C(O)c1cccc(-c2cnc(C(=O)C3Cc4ccc(Oc5ccccc5)cc4C3)o2)n1 (configuration not stated)				0.9	1		0.8	1.2	
O=C(CCCCCCc1ccccc1)c1ncc(-c2ccccn2)o1	7	0.9	1.6		3.3	11		4.6	half-life [16]: 2 min
CN1CC[C@]23c4c5ccc(O)c4O[C@H]2[C@@H](O)C=C[C@H]3[C@H]1C5									Activity [17]: Active
